Blank lines part the entries; values can stand above or below the molecule they belong to. Calls of active or inactive are those of the source. The rule behind the calls is not given here.
Experiments:
[1] = molecular target: T1, Protein cereblon/Induced myeloid leukemia cell differentiation protein Mcl-1 (Homo sapiens) (UniProt Q07820+Q96SW2); experiment: Protac activity at Cereblon/MCL1 short isoform in wild type human OPM2 cells assessed as MCL1 short isoform abundance at 250 nM after 48 hrs by immunoblot analysis relative to control; assay type: cell-based
Summary of the method: (§1)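 OPM2 wild-type cells, run alongside the CRBN-/- line, were treated for 48 h with compound or DMSO. The MCL1 long and short isoforms were then measured by immunoblot against the DMSO control.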

[2] = Half-life in human liver microsome pre-incubated for 10 mins followed by addition of NADPH regenerating system after 5 to 60 mins by LC/MS/MS analysis; assay type: ADME; conditions: liver microsomes
[3] = molecular target: T1, Protein cereblon/Induced myeloid leukemia cell differentiation protein Mcl-1 (Homo sapiens); experiment: Protac activity at Cereblon/MCL1 short isoform in wild type human OPM2 cells assessed as MCL1 short isoform abundance at 500 nM after 48 hrs by immunoblot analysis relative to control; assay type: cell-based; summary of the method: as §1
[4] = molecular target: T2, Induced myeloid leukemia cell differentiation protein Mcl-1 (Homo sapiens, UniProt Q07820); experiment: Induction of MCL1 long isoform degradation in CRBN-/- human OPM2 cells assessed as protein abundance at 50 nM after 48 hrs by immunoblot analysis relative to control; assay type: cell-based
Summary of the method: (§2)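 OPM2 multiple myeloma cells, wild type or CRBN-knockout, were treated for 48 h with degrader or DMSO vehicle. MCL1 long and short isoforms were detected by immunoblot and levels compared with DMSO controls.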

[5] = molecular target: T2, Induced myeloid leukemia cell differentiation protein Mcl-1; experiment: Induction of MCL1 short isoform degradation in CRBN-/- human OPM2 cells assessed as protein abundance at 500 nM after 48 hrs by immunoblot analysis relative to control; assay type: cell-based; summary of the method: as §2
[6] = molecular target: T2, Induced myeloid leukemia cell differentiation protein Mcl-1; experiment: Induction of MCL1 long isoform degradation in CRBN-/- human OPM2 cells assessed as protein abundance at 100 nM after 48 hrs by immunoblot analysis relative to control; assay type: cell-based; summary of the method: as §2
[7] = molecular target: T1, Protein cereblon/Induced myeloid leukemia cell differentiation protein Mcl-1 (Homo sapiens); experiment: Protac activity at Cereblon/MCL1 long isoform in wild type human OPM2 cells assessed as protein abundance at 50 nM after 48 hrs by immunoblot analysis relative to control; assay type: cell-based; summary of the method: as §2
[8] = molecular target: T2, Induced myeloid leukemia cell differentiation protein Mcl-1; experiment: Induction of MCL1 long isoform degradation in CRBN-/- human OPM2 cells assessed as protein abundance at 250 nM after 48 hrs by immunoblot analysis relative to control; assay type: cell-based; summary of the method: as §2
[9] = molecular target: T2, Induced myeloid leukemia cell differentiation protein Mcl-1; experiment: Induction of MCL1 short isoform degradation in CRBN-/- human OPM2 cells assessed as protein abundance at 100 nM after 48 hrs by immunoblot analysis relative to control; assay type: cell-based; summary of the method: as §2
[10] = molecular target: T1, Protein cereblon/Induced myeloid leukemia cell differentiation protein Mcl-1 (Homo sapiens); experiment: Protac activity at Cereblon/MCL1 long isoform in wild type human OPM2 cells at 100 nM after 48 hrs by immunoblot analysis relative to control; assay type: cell-based; summary of the method: as §2
[11] = molecular target: T2, Induced myeloid leukemia cell differentiation protein Mcl-1; experiment: Induction of MCL1 short isoform degradation in CRBN-/- human OPM2 cells assessed as protein abundance at 50 nM after 48 hrs by immunoblot analysis relative to control; assay type: cell-based; summary of the method: as §2
[12] = molecular target: T1, Protein cereblon/Induced myeloid leukemia cell differentiation protein Mcl-1 (Homo sapiens); experiment: Protac activity at Cereblon/MCL1 short isoform in wild type human OPM2 cells assessed as MCL1 short isoform abundance at 50 nM after 48 hrs by immunoblot analysis relative to control; assay type: cell-based; summary of the method: as §1
[13] = molecular target: T2, Induced myeloid leukemia cell differentiation protein Mcl-1; experiment: Binding affinity to His-tagged biotinylated human MCL1 by surface plasmon resonance method
[14] = molecular target: T1, Protein cereblon/Induced myeloid leukemia cell differentiation protein Mcl-1 (Homo sapiens); experiment: Protac activity at Cereblon/MCL1 short isoform in wild type human OPM2 cells assessed as MCL1 short isoform abundance at 100 nM after 48 hrs by immunoblot analysis relative to control; assay type: cell-based; summary of the method: as §1
[15] = molecular target: T2, Induced myeloid leukemia cell differentiation protein Mcl-1; experiment: Induction of MCL1 long isoform degradation in CRBN-/- human OPM2 cells assessed as protein abundance at 500 nM after 48 hrs by immunoblot analysis relative to control; assay type: cell-based; summary of the method: as §2
[16] = molecular target: T1, Protein cereblon/Induced myeloid leukemia cell differentiation protein Mcl-1 (Homo sapiens); experiment: Protac activity at Cereblon/MCL1 long isoform in wild type human OPM2 cells at 500 nM after 48 hrs by immunoblot analysis relative to control; assay type: cell-based; summary of the method: as §2
[17] = molecular target: T1, Protein cereblon/Induced myeloid leukemia cell differentiation protein Mcl-1 (Homo sapiens); experiment: Protac activity at Cereblon/MCL1 long isoform in wild type human OPM2 cells at 250 nM after 48 hrs by immunoblot analysis relative to control; assay type: cell-based; summary of the method: as §2
[18] = molecular target: T2, Induced myeloid leukemia cell differentiation protein Mcl-1; experiment: Induction of MCL1 short isoform degradation in CRBN-/- human OPM2 cells assessed as protein abundance at 250 nM after 48 hrs by immunoblot analysis relative to control; assay type: cell-based; summary of the method: as §2
[19] = molecular target: T2, Induced myeloid leukemia cell differentiation protein Mcl-1; experiment: Binding affinity to MCL1 short isoform in human OPM2 incubated overnight using biotin labelled compound by streptavidin based immunoprecipitation method
[20] = molecular target: T2, Induced myeloid leukemia cell differentiation protein Mcl-1; experiment: Binding affinity to MCL1 long isoform in human OPM2 incubated overnight using biotin labelled compound by streptavidin based immunoprecipitation method
[21] = molecular target: T1, Protein cereblon/Induced myeloid leukemia cell differentiation protein Mcl-1 (Homo sapiens); experiment: Protac activity at Cereblon/MCL1 in human HeLa cell lysate assessed as MCL1 degradation incubated for 3 hrs by SDS-PAGE/immunoblot analysis; assay type: subcellular
[22] = molecular target: T1, Protein cereblon/Induced myeloid leukemia cell differentiation protein Mcl-1 (Homo sapiens); experiment: Protac activity at Cereblon/MCL1 in human OPM2 cells after 48 hrs by immunoblot analysis; assay type: cell-based; summary of the method: as §2
[23] = molecular target: T1, Protein cereblon/Induced myeloid leukemia cell differentiation protein Mcl-1 (Homo sapiens); experiment: Protac activity at Cereblon/MCL1 in human OPM2 cell lysate assessed as induction of MCL1 polyubiquitination incubated for 3 hrs by SDS-PAGE/immunoblot analysis; assay type: subcellular
Summary of the method: (§3)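 In vitro ubiquitinylation reactions; the target (MCL1 or BRD4) was then immunoprecipitated and the immunoprecipitate immunoblotted for ubiquitin.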

[24] = molecular target: Protein cereblon/Bromodomain-containing protein 4 (Homo sapiens) (UniProt O60885+Q96SW2); experiment: Protac activity at Cereblon/BRD4 in human OPM2 cell lysate assessed as induction of BRD4 polyubiquitination incubated for 3 hrs by SDS-PAGE/immunoblot analysis; assay type: subcellular; summary of the method: as §3
Sequence of Protein cereblon/Bromodomain-containing protein 4 (Homo sapiens) (Q96SW2 whole entry, looked up, other chains not shown): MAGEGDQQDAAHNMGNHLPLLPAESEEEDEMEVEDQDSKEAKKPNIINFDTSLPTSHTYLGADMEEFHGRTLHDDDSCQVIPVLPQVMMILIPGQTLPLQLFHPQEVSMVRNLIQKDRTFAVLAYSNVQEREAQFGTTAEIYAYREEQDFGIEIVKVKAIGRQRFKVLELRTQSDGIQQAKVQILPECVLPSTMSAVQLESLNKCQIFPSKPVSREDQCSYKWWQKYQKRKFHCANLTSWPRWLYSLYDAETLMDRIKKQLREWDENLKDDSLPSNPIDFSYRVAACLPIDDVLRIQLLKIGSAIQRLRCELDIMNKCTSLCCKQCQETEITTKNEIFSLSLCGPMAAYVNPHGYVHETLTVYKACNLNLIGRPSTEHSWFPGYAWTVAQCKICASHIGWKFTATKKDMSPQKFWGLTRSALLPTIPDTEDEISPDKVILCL

T2 sequence (Q07820 whole entry, canonical isoform): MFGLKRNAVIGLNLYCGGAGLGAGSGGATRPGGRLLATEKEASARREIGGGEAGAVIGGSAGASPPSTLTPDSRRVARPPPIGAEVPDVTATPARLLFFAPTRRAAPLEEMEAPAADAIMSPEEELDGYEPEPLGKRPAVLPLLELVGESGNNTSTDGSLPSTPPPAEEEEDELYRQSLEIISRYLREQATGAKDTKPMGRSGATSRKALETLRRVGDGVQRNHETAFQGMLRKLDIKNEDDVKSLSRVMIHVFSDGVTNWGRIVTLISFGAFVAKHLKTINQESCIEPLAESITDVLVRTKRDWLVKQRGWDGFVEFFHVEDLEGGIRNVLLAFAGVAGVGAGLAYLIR
T1 sequence (Q07820 whole entry, looked up, canonical isoform): as the sequence (Q07820 whole entry, canonical isoform) above
T1 sequence (Q96SW2 whole entry, looked up, canonical isoform): as the sequence (Q96SW2 whole entry, looked up, other chains not shown) above

SMILES: Cc1nn(C)c(COc2ccc(N3CCN(S(=O)(=O)N(C)C)CC3)cc2)c1-c1cccc2c(CCCOc3cccc4ccccc34)c(C(=O)O)n(CCN3CCOCC3)c12
- Activity [1]: 287%
- half-life [2]: 21.7 min
- Activity [3]: 374%
- Activity [4]: 140%
- Activity [5]: 286%
- Activity [6]: 152%
- Activity [7]: 140%
- Activity [8]: 162%
- Activity [9]: 111%
- Activity [10]: 195%
- Activity [11]: 100%
- Activity [12]: 110%
- Kd [13]: 19 nM
- Activity [14]: 148%
- Activity [15]: 183%
- Activity [16]: 275%
- Activity [17]: 237%
- Activity [18]: 154%

SMILES: Cc1nn(C)c(COc2ccc(N3CCN(S(=O)(=O)N(C)C)CC3)cc2)c1-c1cccc2c(CCCOc3cccc4ccccc34)c(C(=O)O)n(CCN3CCN(C(=O)CCCC[C@@H]4SC[C@@H]5NC(=O)N[C@@H]54)CC3)c12
- Activity [19]: Active
- Activity [20]: Active

SMILES: Cc1nn(C)c(COc2ccc(N3CCN(C(=O)COc4cccc5c4C(=O)N(C4CCC(=O)NC4=O)C5=O)CC3)cc2)c1-c1cccc2c(CCCOc3cccc4ccccc34)c(C(=O)O)n(CCN3CCOCC3)c12 (stereo unspecified)
- Activity [21]: inactive
- Activity [22]: inactive

SMILES: Cc1nn(C)c(COc2ccc(N3CCN(C(=O)CCCNC(=O)COc4cccc5c4C(=O)N(C4CCC(=O)NC4=O)C5=O)CC3)cc2)c1-c1cccc2c(CCCOc3cccc4ccccc34)c(C(=O)O)n(CCN3CCOCC3)c12 (stereo unspecified)
- Activity [21]: inactive
- Activity [22]: inactive

SMILES: Cc1nn(C)c(COc2ccc(N3CCN(S(=O)(=O)N(C)C)CC3)cc2)c1-c1cccc2c(CCCOc3cccc4ccccc34)c(C(=O)NCCCCNC(=O)COc3cccc4c3C(=O)N(C3CCC(=O)NC3=O)C4=O)n(CCN3CCOCC3)c12 (stereo unspecified)
- Activity [21]: inactive

SMILES: Cc1sc2c(c1C)C(c1ccc(Cl)cc1)=N[C@@H](CC(=O)NCCCCNC(=O)COc1cccc3c1C(=O)N(C1CCC(=O)NC1=O)C3=O)c1nnc(C)n1-2 (stereo partly specified)
- Activity [24]: Active

Now from value to molecule:

- Activity [19]: Active
- Activity [20]: Active
SMILES: Cc1nn(C)c(COc2ccc(N3CCN(C(=O)CCC(=O)NCCCOCCOCCOCCCNC(=O)CCCC[C@@H]4SC[C@@H]5NC(=O)N[C@@H]54)CC3)cc2)c1-c1cccc2c(CCCOc3cccc4ccccc34)c(C(=O)O)n(CCN3CCOCC3)c12

- Activity [23]: Active
SMILES: Cc1nn(C)c(COc2ccc(N3CCN(S(=O)(=O)N(C)C)CC3)cc2)c1-c1cccc2c(CCCOc3cccc4ccccc34)c(C(=O)O)n(CCN3CCN(C(=O)CCC(=O)NCCCOCCOCCOCCCNC(=O)COc4cccc5c4C(=O)N(C4CCC(=O)NC4=O)C5=O)CC3)c12 (stereo unspecified)

- Activity [21]: inactive
- Activity [22]: inactive
SMILES: Cc1nn(C)c(COc2ccc(N3CCN(C(=O)CCC(=O)NCCCOCCOCCOCNC(=O)COc4cccc5c4C(=O)N(C4CCC(=O)NC4=O)C5=O)CC3)cc2)c1-c1cccc2c(CCCOc3cccc4ccccc34)c(C(=O)O)n(CCN3CCOCC3)c12 (stereo unspecified)

— ChEMBL document CHEMBL4396889, “From Inhibition to Degradation: Targeting the Antiapoptotic Protein Myeloid Cell Leukemia 1 (MCL1)” (J Med Chem, 2019)
